Legend:
Mus musculus [1] = assay: In Vivo detection in Mice plasma after oral administration of 41.63 mg/kg detected in the form of AZT after 0.5 hr; type: functional, organism-based; design: dose 41.63 mg/kg
Mus musculus [2] = assay: In Vivo detection in Mice brains after oral administration of 41.63 mg/kg detected in the form of AZT phosphodiester 2 after 24 hr; type: functional
Mus musculus [3] = assay: In Vivo detection in Mice plasma after oral administration of 41.63 mg/kg detected in the form of AZT after 24 hr; type: functional, organism-based; design: dose 41.63 mg/kg
Mus musculus [4] = assay: In Vivo detection of total AZT in Mice brains after oral administration of 41.63 mg/kg after 48 hr; type: functional
How it was run: (§1)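 Male Swiss mice (18–20 g) dosed orally with a 3 mM solution in […] vehicle; decapitated at 0.5–48 h. Brains were homogenized in acetonitrile-water (3:1), centrifuged at 6000g for 40 min at 4 °C, lyophilized, redissolved in water and filtered (0.45 µm). Reversed-phase C18 column-switching HPLC with diode-array detection; standard spiking; vehicle-fed controls. Three mice per point, triplicates.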

Mus musculus [5] = assay: In Vivo detection of total AZT in Mice brains after oral administration of 41.63 mg/kg after 8 hr; type: functional; how it was run: as §1
Mus musculus [6] = assay: In Vivo detection in Mice plasma after oral administration of 58.33 mg/kg detected in the form of AZT 5`-P after 8 hr; type: functional, organism-based; design: dose 58.33 mg/kg
Mus musculus [7] = assay: In Vivo detection in Mice plasma after oral administration of 58.33 mg/kg detected in the form of AZT phosphodiester 2 after 2 hr; type: functional, organism-based; design: dose 58.33 mg/kg
How it was run: (§2)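 Male Swiss mice (18–20 g, six weeks old) given the test substance or vehicle ([…]) by gavage as a 3 mM solution (1.5 µmol/mouse). Aortic blood was collected into heparinized tubes at 0.5–48 h and centrifuged at 13000g for 10 min. Plasma was stored at -22 °C and analysed by HPLC. Three mice were used per time point, in triplicate. Values were not corrected for recovery.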

Mus musculus [8] = assay: In Vivo detection of total AZT in Mice plasma after oral administration of 58.33 mg/kg after 48 hr; type: functional, organism-based; design: dose 58.33 mg/kg; how it was run: as §2
Mus musculus [9] = assay: In Vivo detection in Mice brains after oral administration of 58.33 mg/kg detected in the form of AZT phosphodiester 2 after 24 hr; type: functional
Mus musculus [10] = assay: In Vivo detection in Mice brains after oral administration of 58.33 mg/kg detected in the form of AZT after 1 hr; type: functional
Mus musculus [11] = assay: In Vivo detection in Mice brains after oral administration of 58.33 mg/kg detected in the form of AZT phosphodiester 2 after 8 hr; type: functional
Mus musculus [12] = assay: In Vivo detection in Mice brains after oral administration of 58.33 mg/kg detected in the form of AZT phosphodiester 3 after 1 hr; type: functional
Mus musculus [13] = assay: In Vivo detection in Mice brains after oral administration of 58.33 mg/kg detected in the form of AZT after 4 hr; type: functional

SMILES	Plasma content (Mus musculus [1])	Brain content (Mus musculus [2])	Plasma content (Mus musculus [3])	Brain content (Mus musculus [4])	Brain content (Mus musculus [5])	Plasma content (Mus musculus [6])	Plasma content (Mus musculus [7])	Plasma content (Mus musculus [8])	Brain content (Mus musculus [9])	Brain content (Mus musculus [10])	Brain content (Mus musculus [11])	Brain content (Mus musculus [12])	Brain content (Mus musculus [13])
Cc1cn([C@H]2C[C@H](N=[N+]=[N-])[C@@H](COP(=O)(O)OCCO[C@H]3O[C@H](CO)[C@@H](O)[C@H](O)[C@@H]3O)O2)c(=O)[nH]c1=O	31.6 nM ml-1	4.5 nM ml-1	0 nM ml-1	51.8 nM ml-1	43.1 nM ml-1	–	–	–	–	–	–	–	–
CCCCCCCCCCCCCCCCOP(=O)(OCCO[C@H]1O[C@H](CO)[C@@H](O)[C@H](O)[C@@H]1O)OCC1OC(n2cc(C)c(=O)[nH]c2=O)CC1N=[N+]=[N-] (stereo partly drawn)	–	–	–	–	–	17.7 nM ml-1	0 nM ml-1	14.2 nM ml-1	5.2 nmol/g	1.5 nmol/g	5.3 nM ml-1	0 nmol/g	1 nmol/g

Reference: ChEMBL document CHEMBL1125520, “Improved brain delivery of AZT using a glycosyl phosphotriester prodrug” (1992)
